# A selection: hits, their analogues and other compounds. The true share with any hit is near 3.1%.
# PRMT1 FP inh – PRMT1 (human) inhibition, primary screen | Q99873 | recombinant PRMT1, activity-based probe fluorescence polarization | inhibition, % at 2.79 µM | 1.3% of 370,000 active | AID 652257;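 active means inhibition above about 21% made by adding two undisclosed values, limit read from the data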
# Target sequence (Q99873 whole entry, looked up): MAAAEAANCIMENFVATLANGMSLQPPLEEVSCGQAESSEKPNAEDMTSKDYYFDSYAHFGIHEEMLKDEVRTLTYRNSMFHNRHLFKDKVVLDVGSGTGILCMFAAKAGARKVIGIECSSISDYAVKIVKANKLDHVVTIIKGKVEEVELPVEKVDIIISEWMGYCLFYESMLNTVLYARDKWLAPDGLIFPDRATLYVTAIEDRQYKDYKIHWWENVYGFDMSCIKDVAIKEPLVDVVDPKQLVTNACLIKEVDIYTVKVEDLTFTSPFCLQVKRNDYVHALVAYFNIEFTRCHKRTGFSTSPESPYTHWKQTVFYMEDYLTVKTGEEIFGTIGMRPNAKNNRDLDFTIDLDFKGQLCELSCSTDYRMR
# RBBP9 inh – inhibitors of human serine hydrolase RBBP9 | O75884 | recombinant RBBP9, FP-Rh probe fluorescence polarization | inhibition, % at 7.94 µM | 0.2% of 220,000 active | AID 1515;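 active means inhibition above the campaign mean of all tested compounds plus 3 SD, cut at about 14% in these data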;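 further: plate controls were DMSO wells with RBBP9 for no effect and wells lacking RBBP9 protein for full effect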
# Target sequence (O75884 whole entry, looked up): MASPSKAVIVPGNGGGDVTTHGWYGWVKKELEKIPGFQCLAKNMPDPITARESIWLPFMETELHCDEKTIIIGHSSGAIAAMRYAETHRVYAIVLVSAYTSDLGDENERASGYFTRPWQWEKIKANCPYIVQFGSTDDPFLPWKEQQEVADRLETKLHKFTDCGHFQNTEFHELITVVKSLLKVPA
#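 System: RBBP9 protein | Quantity: 2.5 µM RBBP9 dispensing solution, before mixing | Reagent: FP-Rh probe, 375 nM dispensing solution | Timing: Enzyme-compound preincubation 30 min, then probe labeling 45 min, 25 °C | Measured by: Fluorescence polarization | Read-out: % inhibition | Replication: One well per compound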
# UHRF1 MBD2 ctr – human UHRF1 methylated DNA binding inhibitors; Q96T88; AID 687016; UHRF1 binding to methylated oligo, TR-FRET; inhibition, % at 4.4 µM; 0.75% of 370,000 active; in the data active means inhibition above about 21%;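 further: UHRF1 SRA domain binding a hemimethylated CpG hairpin DNA probe; 0% = median of test compound wells and 100% = reference inhibitor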
# LEDGF integ inh – blocks HIV-1 LEDGF/p75-dependent DNA integration; inhibition, % at 3.7 µM; TR-FRET IN-LEDGF/p75 DNA integration, Eu/Cy5; AID 743269; 0.64% of 370,000 active;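 active means inhibition above the screen-wide mean plus 3 SD, cut at about 13% in these data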;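 further: signal is the Cy5 over europium emission ratio at 671 and 618 nm; 0% = plate median of compound wells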
# MBD2 DNA inh – blocks human MBD2 binding to methylated DNA | Q9UBB5 | AID 686964 | 0.31% of 370,000 active | TR-FRET, MBD2 binding to methylated oligonucleotide | inhibition, % at 4.4 µM; in the data active means inhibition above about 13%
# ABHD5 PLIN5 PPI – inhibitors of human ABHD5-perilipin-5 interaction. Q00G26+Q8WTS1. Split G. princeps luciferase complementation, luminescence, 4 h. inhibition, % at 4 µM. 0.78% of 360,000 active;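 active means inhibition above the mean inhibition across every tested compound plus 3 SD, cut at about 22% in these data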;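 further: 0% = DMSO only wells and the 100% control is not disclosed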
# RBBP9 confirm – confirmation of human RBBP9 inhibitors | shares compounds with RBBP9 inh | recombinant RBBP9, FP-Rh probe fluorescence polarization | inhibition, % at 7.94 µM | 36% of 410 active | AID 1537;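 active means inhibition above the hit cutoff derived for the primary screen, cut at about 15% in these data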;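 further: 0% = RBBP9 with DMSO and 100% = wells lacking RBBP9 protein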
# * = called active by the depositor; x = no result given.
SMILES,PRMT1 FP inh,RBBP9 inh,UHRF1 MBD2 ctr,LEDGF integ inh,MBD2 DNA inh,ABHD5 PLIN5 PPI,others
C/C(CC(=O)Nc1ccc(N(C)C)cc1)=N\NC(=O)Cc1csc(N)n1,3.0,1.7,-8.6,21.3*,-2.0,-1.6,
CC(=O)N1c2ccccc2C(C)=NCC1C(=O)NC1CCCCC1 (configuration not stated),-4.5,x,-0.7,4.5,-4.8,x,
CCCOc1ccc(N)cc1N,15.9,-1.4,5.9,37.6*,-7.9,-40.6,
Cc1cc(C)c(CN2CCN(C(=O)Cn3cc(C)c(=O)[nH]c3=O)CC2)c(C)c1,-0.7,x,0.7,-0.3,-3.0,x,
CC(=O)NC(c1ccccc1)c1c(O)ccc2ccccc12 (configuration not stated),-1.3,15.7*,-2.2,1.6,1.2,3.0,RBBP9 confirm=16.6*
COc1ccc2c(c1OC)C(=O)OC2C1c2c(cc3c(c2OC)OCO3)CCN1C (configuration not stated),-3.4,-9.3,-0.4,2.6,-3.2,9.6,
Cc1sc(NC(=O)c2ccco2)c(C(Nc2ccccn2)c2ccccc2)c1C (configuration not stated),-4.1,21.1*,-2.4,-1.2,-2.0,-0.4,RBBP9 confirm=-2.3
O=[N+]([O-])c1c(NCCO)cc(N2CCCCCC2)c2nonc12,-1.7,x,-10.7,2.6,-6.5,-6.7,
CCOC(=O)C1CCCN(C(=O)CN2C(=O)/C(=C/c3ccc(OC)cc3)Oc3ccccc32)C1 (configuration not stated),-0.5,-1.0,22.2*,-2.0,6.4,-0.4,
COc1cc(C(=S)N2CCOCC2)ccc1OS(=O)(=O)c1ccc(Cl)cc1,7.2,x,-1.4,5.4,-1.5,-7.0,
Cc1cccc(CN2[C@@H](C)[C@H](c3ccccc3)Oc3cc(Br)ccc3S2(=O)=O)c1,0.2,x,0.6,1.8,-2.9,x,
O=C(O[C@@H]1OC2COC(=O)c3cc(O)c(O)c(O)c3-c3c(cc(O)c(O)c3O)C(=O)O[C@@H]([C@H]1O)[C@@H]2O)c1cc(O)c(O)c(O)c1,x,19.3*,x,x,x,28.0*,RBBP9 confirm=31.5*
C#CCCCN([C@H](C(=O)OC)C(C)C)S(=O)(=O)c1ccccc1Br,-5.8,x,2.1,4.7,-1.9,x,
O=C(c1cccs1)N1CC[C@H]2[C@H](CCCN2Cc2ccc(F)cc2)C1,0.5,x,0.8,-2.6,2.9,x,
COC(=O)C1=C(C)NC(=O)NC1c1ccc(-c2ccc(Cl)cc2)o1 (configuration not stated),3.5,-8.7,-1.5,1.7,0.9,4.3,
CCNc1ccc([N+](=O)[O-])cc1,-0.6,-8.1,41.3*,2.6,-1.5,-2.0,
COc1ccc2c(c1)Sc1ccccc1N2,16.5,15.9*,16.8,-5.0,0.6,-2.6,RBBP9 confirm=29.6*
COc1ccc2c(c1)CC(C1(O)C(=O)Nc3ccccc31)C2=O (configuration not stated),1.5,19.0*,2.6,-1.2,1.5,4.7,RBBP9 confirm=1.7
Oc1ccc(N=Cc2ccc(-c3cccs3)s2)cc1,37.8*,0.9,10.6,46.6*,-5.0,-10.1,
CCOC(=O)[C@]12CCC=C1N(Cc1ccccc1)C(=O)[C@H](CC(=O)NCCC(C)C)C2,1.7,x,23.6*,-3.2,-3.5,-3.1,
Cc1[nH]c2ccccc2c1C(=O)COC(=O)c1ccc[n+]([O-])c1,-1.7,15.8*,-2.3,2.6,4.2,3.4,RBBP9 confirm=-0.3
COc1cc(Sc2ccc(C)cc2)c(OC)cc1N,35.2*,8.4,-5.3,-0.2,4.8,6.5,
Cc1cc2ccccc2nc1SCC(=O)N1c2ccccc2CC1C (configuration not stated),-1.7,14.4*,-3.8,2.8,-5.1,-3.7,RBBP9 confirm=-2.2
Cc1cc(C)c2sc(NNC(=O)c3ccc(S(=O)(=O)N4CCc5ccccc5C4)cc3)nc2c1,1.5,5.2,-2.1,18.7*,1.4,29.6*,
COc1ccccc1C=NN1C(=O)CSC1=S,16.0,x,-6.9,3.3,1.4,-18.4,
SMILES,PRMT1 FP inh,RBBP9 inh,UHRF1 MBD2 ctr,LEDGF integ inh,MBD2 DNA inh,ABHD5 PLIN5 PPI,others
COC(=O)c1ccc(CN2C(=O)[C@]3(OCCC=C[C@H]3C)c3cc(OC)ccc32)cc1,3.4,x,0.3,0.0,4.2,x,
O=C(CSc1ccccc1)Nc1ccccc1C(=O)O,0.4,-9.6,3.0,2.2,1.5,1.4,
O=[N+]([O-])c1c(NCCCO)cc(Sc2nc3ccccc3s2)c2nonc12,x,17.2*,x,x,x,58.2*,RBBP9 confirm=23.0*
C[C@H]1CN([C@@H](C)CO)C(=O)c2cc(C#CCC3CCCC3)cnc2O[C@@H]1CN(C)C(=O)CC1CC1,3.6,x,21.7*,3.3,5.0,3.6,
COc1ccc(C(NC(=O)/C=C\c2ccco2)c2ccc(OC)c(OC)c2)cc1 (configuration not stated),16.8,-17.8,-1.1,0.3,-2.1,22.2*,
CC(=O)NC(c1ccc(C(C)C)cc1)c1c(O)ccc2ccccc12 (configuration not stated),4.0,x,5.6,-1.0,3.5,-6.4,
CCCCOc1ccc(-c2c(C(=O)Nc3ccccc3)c(C)[nH]c(=S)c2C#N)cc1,23.1*,-5.3,-0.5,0.9,3.8,-3.8,
C[C@@H]1CN(c2ccc(N3CCN(C(=O)OC(C)(C)C)C[C@@H]3C)cc2C#N)CCN1Cc1ccccc1,-1.1,x,-3.3,6.9,-1.1,x,
CC1=NNC(=O)C1C(c1ccc(Cl)cc1)C(C#N)C#N (configuration not stated),0.5,21.8*,-0.6,2.5,-8.5,2.3,RBBP9 confirm=-0.7
O=C(OC12CCCN(C1)/C(=C/c1ccc(Cl)cc1)C2)c1ccc(F)cc1 (configuration not stated),-0.5,x,-0.6,-2.3,-2.6,x,
CC(=O)Nc1cccc(-c2csc(NCc3ccccc3)n2)c1,2.9,14.7*,1.3,2.9,-1.4,-1.4,RBBP9 confirm=1.0
Cc1ccc(S(=O)(=O)N2CCCC2C(=O)N2CCN(c3ccccc3)CC2)cc1C (configuration not stated),-6.4,x,1.1,0.2,4.3,x,
O=C(C(=O)N1CCC(CNC(=O)c2cccs2)CC1)c1cc2ccccc2o1,-3.6,x,0.7,0.7,6.0,x,
COCCN1CCCc2nc(-c3ccc(Br)cc3)ccc21,-0.9,x,-2.6,-0.4,-3.6,x,
CCOC(=O)c1ccc2c(c1)n(CC)c(/C=C/N(C)c1ccccc1)[n+]2CC,-1.6,-0.4,1.7,0.9,-2.6,8.4,
CN1C(=O)c2ccccc2Sc2ccc(NC(=O)N3CCCC3)cc21,-2.2,-0.6,-2.8,-2.5,0.3,9.2,
O=C(CC1C=CCC1)OCCN1CCN(C2CN(Cc3cn(Cc4ccccc4Cl)nn3)S(=O)(=O)C2)CC1 (configuration not stated),-2.7,x,3.2,3.6,0.2,x,
CCn1c(SCC(=O)Nc2cccc3ccccc23)nnc1-c1cccs1,-1.2,x,5.1,1.1,7.4,x,
O=C(Cc1ccccc1)N1CCNCC1,5.1,1.0,2.4,-2.5,1.4,-0.7,
Cc1ccc(C(C2=C(O)CC(C)(C)CC2=O)C2C(=O)CC(C)(C)CC2=O)s1 (configuration not stated),3.2,1.6,4.7,3.5,1.9,16.9,
COc1cccc(CNC(=O)CN(C)S(=O)(=O)c2cccc3cccnc23)c1,5.6,20.9*,2.3,-5.6,3.3,0.9,RBBP9 confirm=1.8
Nn1c(SCC(=O)Nc2ccc(OCc3ccccc3)cc2)nnc1-c1cc(-c2ccc(F)cc2)n[nH]1,-2.0,x,0.5,-2.9,9.0,x,
